System: MS2 coat protein
Experiment: apparent Kd, MS2 coat protein; higher = weaker binding; RNA-MaP array; FMN 200 µM where present
Summary of the method: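 Each design was made on Illumina sequencing-chip clusters by stalled E. coli RNA polymerase and titrated with SNAP-549-labelled MS2 coat protein from 0.7 or 1.5 nM, doubling to 3 µM, in the absence and then the presence of constant ligand. The buffer was 100 mM Tris-HCl pH 7.5, 80 mM KCl, 4 mM MgCl2, BSA, DTT, yeast tRNA and Tween-20. The apparent Kd is the median of filtered per-cluster fits of binding curves, with green signal normalised to red-channel RNA signal and control-cluster median Fmax.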

[1] = designed as: OFF switch for flavin mononucleotide, no ligand
[2] = ligand present: flavin mononucleotide, designed as: OFF switch for flavin mononucleotide
[3] = designed as: ON switch for flavin mononucleotide, no ligand
[4] = ligand present: flavin mononucleotide, designed as: ON switch for flavin mononucleotide

Sequence	apparent Kd [1]	apparent Kd [2]	apparent Kd [3]	apparent Kd [4]
CUUGUGUUAGGAUAUGCGCCCUGAAGUGGCAGGGCCAGAGAGCAGAAGGGACAUGAGGAUCACCCAUGUGUGAC	84.3 nM	127 nM		
AUUAUGUAAGGAUAUCUUACAUGUGACUUCGGUCACUGUUCAGAGAAGGUACAUGAGGAUCACCCAUGUAGAAC	17.9 nM	18.4 nM		
GUUGCUUAUGAGAAGGCGAUCAUGAAACAUGAUCGAGGAUAUCAUGUAAACAUGAGGAUCACCCAUGUAUGGGUAUUAUGCAGC			320 nM	69.3 nM
UUGCCCGCCGGAGGAUAUCUACUCUGUGGUGCACUGCGUUUGCAAUACAUGAGGAUCACCCAUGUAGAGAAGGCCGAGGGCACA	318 nM	48.3 nM		
AGGUGACAUGAGGAUCACCCAUGUCAGGAUAUAUACACUGGCGACGUGACGUCGGCAGAUAGAAGGGACAAAGU	17.2 nM	20 nM		
CUUUCGUGAGGAUAUCAGUAGUAAAAAAAUAAAAUUACUACUGAGAAGGCACAUGAGGAUCACCCAUGUUCCUC	21.8 nM	143 nM		
ACUGACAUGAGGAUCACCCAUGUCUUGAAUAGGUCAAAUUCACAGGAUAUGCACGCGGACAGAGUGCAGAAGGGUGAUGCAAUG			44 nM	11.8 nM
ACUGAGGACACAGGAUAUCCGGUUAGGGUAAUCGGAGAAGGGUGACGGCAUGUAGGAAGUCACAUGAGGAUCACCCAUGUGAGA			182 nM	83.5 nM
GCAGUACGCCUGGCAAUUUGCAAGCAGGAUAUCAGGCACCGUGAGACAUGAGGAUCACCCAUGUCUGAGAAGGGCUGGAGUUGC	9.68 nM	18.9 nM		
GCAGUAAAUAAAUGCACAUGAGGAUCACCCAUGUGGGAGGCACAGGAUAUCGCACCAUAGUGGCGCGAGAAGGGUGAUAAUCUC			416 nM	57.8 nM
GAGUGACAUGAGGAUCACCCAUGUGAGGAUAUCGGACGGACCUAGUUAGCUUCCGCCGCGAGAAGGCACAUCGG	121 nM	45.8 nM		
GGAGCCGGUACUGAGGAUAUUCAUAUUAAAACAUGAGGAUCACCCAUGUGGGCCAGAAGGCCUUGGGAGAAGGCAGACCAGCUCG			238 nM	22.1 nM
UUUUACUGAGGAUAUACAUUUUUUUAUUUAUUUAUAAUAUUACAUGAGGAUCACCCAUGUAGAAGGCAGAUUUU	27.4 nM	24.4 nM		
CCUCGGAGUAAGGAUAUCAAUUUGUAGAUAGAUUGAGAAGGUACUACAUGAGGAUCACCCAUGUCCCGUCUCAA	14.7 nM	16.4 nM		
CUUGUGUUAGGAUAUGCGCCCUGCAAAAGCAAGGCCAGAGAGCAGAAGGAACAUGAGGAUCACCCAUGUGUGAC	55.8 nM	57.7 nM		
GCACGGCAUGUAGGAUAUCGAGCGCCGGGCGCUCGAGAAGGACAUGAGGAUCACCCAUGUGCUCACAGUGAGUGAGUGCUGUGC	19.6 nM	37.4 nM		
CCUCUACAUGAGGAUCACCCAUGUCAGGAUAUCGUGUGUUUUUUUUCGGCCGCGCGUGCGAGAAGGGACGUCUU	31.9 nM	32 nM		
ACAUGAGGAUCACCCAUGUAUACAUAGGAUAUUGGUGAUCAGGCAUGUUAUACAGGAUAUGUCUGCGAGAAGGAUGCACGUUGC			680 nM	476 nM
AAAUUUUGUCAAGGAUAUGUAUAAAAGAGAAGAAAACAUGAGGAUCACCCAUGUAUAUGGUGGGAACAGAAGGUGAAUAAGUAA	164 nM	154 nM		

Sequence	apparent Kd [1]	apparent Kd [2]	apparent Kd [3]	apparent Kd [4]
AGAACUGAUAGAGGAUAUGUUUUACAUGAGGAUCACCCAUGUGUACAAGGAUCAAUAUAUUAGUAACAGAAGGCUAUUAGUGAG	13.2 nM	19.5 nM		
AAGUAGGCAGGAUAUACAUGAGGAUCACCCAUGUGCCCAUGAAAGGUACUUUCGAAAGGUAGAAGGGCCUACAA	16.5 nM	35.6 nM		
GAAUUCUCAGGAUAUGUGCGAAGUUACAUGAGGAUCACCCAUGUUAGCCCGUGUCUUUGAGCAGAAGGGAGAGGCU	14 nM	13.6 nM		
UCGGCGCGAGGAUAUGCGGUUCCUUCUUCGGGCCGGAGCGUACAUGAGGAUCACCCAUGUAGAAGGCGCGCCGC	13.6 nM	15.3 nM		
UGUCGGAGUAGAGGAUAUUACAUGAGGAUCACCCAUGUAUGAACCAAUAGCUGGAAACAGCAAUGUAAGAAGGCUGCUCCGACA	8.91 nM	110 nM		
CUAGUACAUGAGGAUCACCCAUGUCAGGAUAUUGGAUAUGCCUUGGAAUACAUGUUUACAAGAAGGGACUAUAG	23 nM	21.7 nM		
GACGGACAUGAGGAUCACCCAUGUAGGUUGGCCACAGGAUAUGCAAAACGGCCUGCCGCGGCAGAAGGGUGAGCCC			39.1 nM	43.7 nM
GAGCGGGAAACAUGAGGAUCACCCAUGUAAAAAAUCCUCAAGUAGGAUAUGCGAAAAAAAAAAAAGCAGAAGGGCUACCCGGUC	58.3 nM	72.7 nM		
AACACAACAUGAAACAUGAGGAUCACCCAUGUUGUUUGUAAUCAGGAUAUGAUUUUAAUAAUGAAUUAGAAGGGAUAUGGAUUU			28.9 nM	36.9 nM
GUAGCAUACCGAGGAUAUUCACCGGAAACGGAAACAUGAGGAUCACCCAUGUGGCGAAAGCCUUGGGAGAAGGCGGAAUGCUAC			195 nM	24.5 nM
GACUUCUCUGAGGAUAUUGCAUCAUACGAUAAAUAAGAAGGCAGAACAUGAGGAUCACCCAUGUGGGCUCCAAG	54.7 nM	256 nM		
GACCGCGAGGAAGGAUAUGGAGCCUUAUUGGCUCCAGAAGGUCCAUAAAGGACAUGAGGAUCACCCAUGUGGUGAGAAGCGGUC			2070 nM	179 nM
CUGCAACAUGAGGAUCACCCAUGUAACCCAAUUAUAGGAUAUGUGAUGGUGAUCGACAUGACAGAAGGGUGAUUGG			38.8 nM	149 nM
UUUUUUUUUAGAGGAUAUAUUGUGUGUUAUAUAAUAGAAGGCUAAACAUGUGACAUACACAUGAGGAUCACCCAUGUUUUGUUU			31.6 nM	27 nM
UGAUAGAGCCUAGGAUAUUCGGAUCUACUACAAGGAGAAGGAGGUAGUCGGUGACGAACAUGAGGAUCACCCAUGUCGUCCUUC	67.8 nM	69.9 nM		
CACUGCAUGUAAGGAUAUCGACUGGAAUACAGUCGAGAAGGUACAUGAGGAUCACCCAUGUAAGCAGUGAAUAAUAAUAAUAAU	12.1 nM	23.4 nM		
AUCAGCUCGUCAGGAUAUACGUCACUGCGUCAGCAGUGUGGUAAGCUCACAUGAGGAUCACCCAUGUAGAAGGGACGAGCUGAU	6.48 nM	22.9 nM		
GUCAGCUCGUGAGGAUAUACAUCACUGCUUCGGCAGUGUAUUAAGACUACAUGAGGAUCACCCAUGUAGAAGGCACGAGCUGAU	17.4 nM	17.9 nM		
AAAUCAGUAGGAUAUACGAUUUUAUACUAGAUAGAGGAACCACAUGAGGAUCACCCAUGUAGAAGGACUAGAUA	14.6 nM	14.9 nM		

Sequence	apparent Kd [1]	apparent Kd [2]	apparent Kd [3]	apparent Kd [4]
UUAUUAUAUAUAGGAUAUUGAUGUAAUUUAUUUCAAGAAGGAUAUACAUGAGGAUCACCCAUGUUGGAUAGGGUUAGUUUGUUU			86.5 nM	154 nM
UAAACAUGAGGAUCACCCAUGUUAUGAUCGGUUGAUGAAAGUGAGGAUAUACUUAAUUUUAUGGAGUAGAAGGCACUGGGUUCU			23.1 nM	28.6 nM
AAUUAUUUACAGAAGGAGUAAGAUUAUGUAUUACUAGGAUAUGUUCACAUGAGGAUCACCCAUGUCAAAGUAGGUUUUUUAUGU	12.4 nM	12.3 nM		
UUUAAGUCAGGAUAUCGUUAAUUUAAUUAUUUAUUUUAAUUCGAGAAGGGACAUGAGGAUCACCCAUGUAAUUU	36.1 nM	55.9 nM		
CUAUUACGAGGAUAUGAUUUAAAUAACAUGAGGAUCACCCAUGUUUUUACGUUAUUUUAUUUAGAAGGCGUAUAGU	41.8 nM	31 nM		
ACAAAGUGAGGAUAUGCUUUUAUUUAUUAUUAUUAUUAUUUGCAGAAGGCACAUGAGGAUCACCCAUGUAAGAA	32.9 nM	25.5 nM		
ACAUGAGGAUCACCCAUGUAUUACAUGGUUUAGUUUAUUAACAGAAGGCGAAAUUACCACUUUUUCGAGGAUAUGUAUUCUAUA	71 nM	64.2 nM		
GUGUAGAUAUCAGGAUAUCUAUUUCCUACAUGAGGAUCACCCAUGUAGAUGAUCACCCAUGUAAAGGAGAAGGGAUAUCUAUAC			192 nM	156 nM
GAGUAGAUCCGAGGAUAUACAAUCCGGAAACGGUACAUGAGGAUCACCCAUGUAGAAGGCGGAUCUACAGGUACUAAAGUACCG	5.99 nM	9.24 nM		
GCCAUCGCAUGAGGAUAUGCUCCCGUUUCGGGAGCAGAAGGCAUGUCAAAAGACAUGAGGAUCACCCAUGUAGUUAAGAUGGCA			122 nM	7.89 nM
AAGCGAGGGACAGGAUAUGCGGCGAAACUCGCCGCAGAAGGGUCGACAUGAGGAUCACCCAUGUCCUUACGCUCCAAGUAAAGG			216 nM	436 nM
GACUUGUAAGGAUAUCGUGCAAGUUUCAAAAGAGGCUUGUGCGAGAAGGUACAUGAGGAUCACCCAUGUAGGUU	27 nM	56.6 nM		
AAAUUGUGAGGAUAUUCGAUGUACUCGGAGACGAGUAUAUCGGAGAAGGCACAUGAGGAUCACCCAUGUUCCUU	17.6 nM	92.6 nM		
CAGCUACCCAGUAUGGGUAUUUGUACAGAAGGCCAGGUACAUGAGGAUCACCCAUGUAAAGAUAUGGAGGAUAUGUUAGUGUAU			22.1 nM	6.86 nM
CAGUACUGAGGAUAUACAUGAGGAUCACCCAUGUCCCAAAAGUAGGAUACUACUAUUAGUAGAAGGCAGUACUG	37.4 nM	323 nM		
UUGGUUGUCGUAGGAUAUGUAGGAUAUUCCUACAUGAGGAUCACCCAUGUUCGCAUGGAAGAAGGACGGAAGGACGAUGACCAU			317 nM	109 nM
AAUGUUGGAGGAUAUACGCGAGUGCUCAGUUGGCCCGGUCGACAUGAGGAUCACCCAUGUAGAAGGCCGACGCU	14.4 nM	16.9 nM		
GGGUUGUGAGGAUAUUAGUUGUACGUCAAUAGACGUAUGGGUGAGAAGGCACAUGAGGAUCACCCAUGUUCCUG		126 nM		

From the EternaBench riboswitch data
